A short description of series [1]: AUC (0 to 24 hrs) in cynomolgus monkey at 3 mg/kg, po by LC-MS/MS analysis. In kind it is ADME, organism-based, Macaca fascicularis. Also on record: time < 24 hr, dose 3 mg/kg, route oral. As to conditions: in vivo. An outline of the steps:
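Sprague Dawley rats, Beagle dogs and Cynomolgus monkeys were dosed IV at 1 mg/kg (rat, dog) or 0.91 mpk (monkey) in 5% Solutol/5% EtOH in saline. Oral/nasogastric dosing was 3 mpk in 1.0% CMC/0.25% PS80/0.05% antifoam in purified water. Samples were processed to plasma and analysed by LC-MS/MS; values are mean ± SD, N=2-3.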

The nature of series [2]: Tmax in cynomolgus monkey at 3 mg/kg, po by LC-MS/MS analysis. As to conditions: in vivo. In kind it is ADME, organism-based, Macaca fascicularis. The procedure, abridged:
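Oral/nasogastric dosing at 3 mpk in 1.0% CMC/0.25% PS80/0.05% antifoam in purified water. Plasma samples collected and analyzed by LC-MS/MS; parameters reported as mean ± SD, N=2-3.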

Series [3] deals with Mus musculus. As to the kind of experiment: Antidyslipidemic activity in western-diet fed mouse expressing LDL-receptor (-/-) assessed as decrease in low density lipoprotein level at 3 mg/kg qd for a week administered via gavage by FPLC analysis. As to conditions: po. The class given is functional. The procedure, abridged:
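LDLR null male mice, six per group, were dosed by gavage once daily for one week (vehicle 5% Solutol, 5% EtOH, 1% wt/v CMC; 5 mL/kg). Serum was collected by cardiac puncture on day 7 under CO2 anaesthesia. Pooled serum from each treatment group was fractionated by FPLC to quantify VLDL and LDL.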

For series [4], the system named is Mus musculus. Put plainly: Antidyslipidemic activity in western-diet fed mouse expressing LDL-receptor (-/-) assessed as decrease in total cholesterol level administered once daily for a week via gavage […]. In kind it is functional. As to conditions: po. An outline of the steps:
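Male LDLR null mice, six per group, were gavaged once daily for one week with compound (in situ sodium salt) or vehicle (5% Solutol, 5% EtOH, 1% wt/v CMC) at 5 mL/kg. On day 7 they were bled by cardiac puncture under CO2 anaesthesia. Serum cholesterol and triglycerides were measured enzymatically on a clinical chemistry analyser (mean ± SD, n=6). ED50 was obtained by nonlinear regression.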

Another series has as its target T1, Glucocorticoid receptor (Homo sapiens, UniProt P04150).
T1 sequence (P04150 whole entry): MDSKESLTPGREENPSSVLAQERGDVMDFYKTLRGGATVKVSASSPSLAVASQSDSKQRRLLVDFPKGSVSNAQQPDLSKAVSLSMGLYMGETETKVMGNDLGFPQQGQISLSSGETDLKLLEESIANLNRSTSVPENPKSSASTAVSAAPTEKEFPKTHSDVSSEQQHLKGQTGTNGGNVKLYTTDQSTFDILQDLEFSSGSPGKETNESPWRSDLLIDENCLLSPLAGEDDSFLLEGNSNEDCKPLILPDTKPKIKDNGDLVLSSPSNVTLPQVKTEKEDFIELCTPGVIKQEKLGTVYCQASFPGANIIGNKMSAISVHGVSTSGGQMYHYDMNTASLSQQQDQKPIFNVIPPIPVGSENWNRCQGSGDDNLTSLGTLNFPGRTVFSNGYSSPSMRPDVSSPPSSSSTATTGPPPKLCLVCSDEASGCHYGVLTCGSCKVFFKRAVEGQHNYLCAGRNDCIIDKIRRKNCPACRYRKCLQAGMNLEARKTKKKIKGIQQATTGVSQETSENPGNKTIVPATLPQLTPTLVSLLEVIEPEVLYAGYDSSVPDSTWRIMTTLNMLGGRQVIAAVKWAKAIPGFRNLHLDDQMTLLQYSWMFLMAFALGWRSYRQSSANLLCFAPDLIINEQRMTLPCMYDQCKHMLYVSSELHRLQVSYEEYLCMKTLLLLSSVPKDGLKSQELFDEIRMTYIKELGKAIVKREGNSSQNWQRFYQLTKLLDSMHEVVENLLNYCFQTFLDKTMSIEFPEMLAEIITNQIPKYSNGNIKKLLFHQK
As to the kind of experiment: Agonist activity at glucocorticoid receptor (unknown origin) expressed in HEK293 cells assessed as transcriptional activation. The class given is cell-based.

The next series deals with Rattus norvegicus. Put plainly: Antidyslipidemic activity in ZDF rat assessed as HDL level at 10 mg/kg for 9 days by FPLC analysis (reference value: 48.3 mg/dL). In kind it is functional, Zucker.

The results in this text go back to ChEMBL document CHEMBL3745677, “Discovery of 6-(4-{[5-Cyclopropyl-3-(2,6-dichlorophenyl)isoxazol-4-yl]methoxy}piperidin-1-yl)-1-methyl-1H-indole-3-carboxylic Acid: A Novel FXR Agonist for the Treatment of Dyslipidemia” (J Med Chem, 2015).

Broadly, the AUC(0-t) is the area under the concentration-time curve up to a stated or last time point. Broadly, the Tmax is the time at which the peak concentration occurs. Broadly, the inhibition in vivo is the share of the control response that was lost under treatment. One may read the EC50 as the concentration needed to bring the measured effect to its halfway point.

As for `Cn1cc(C(=O)O)c2ccc(N3CCC(OCc4c(-c5c(Cl)cccc5Cl)noc4C4CC4)CC3)cc21` [TERN-101], the AUC(0-t) at 24 h in series [1] was 1810 ng·h/mL. Also, the Tmax in series [2] is 3.33 h. For the same molecule, the inhibition in vivo at 3 mg/kg with Mus musculus [3] came out at 15%. Moreover, in the series on Mus musculus [4], the ED50 came out at 2 mg/kg. Besides, at Glucocorticoid receptor, the EC50 was above 10 µM. The Activity with Rattus norvegicus turned out to be 74.4 mg/dL.
